# From PubChem BioAssay
# Compounds with a hit are over-represented: about 9.6% of the library has one in this group of screens.
# TNAP inh hi DEA: human TNAP enzyme inhibitors, primary screen, biochemical, luminescent, high phosphate acceptor level, uHTS; AID 1135, 2008; 0.03% of 200,000 active; purified TNAP, CDP-star luminescence, 1 M DEA; inhibition, % at 20 µM;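 active = over 50% inhibition of tissue-nonspecific alkaline phosphatase at 20 µM in the single-dose screen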;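 note: plate controls were DMSO wells for no effect and EDTA-quenched wells as full inhibition for full effect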
# Target sequence (P05186 whole entry, looked up): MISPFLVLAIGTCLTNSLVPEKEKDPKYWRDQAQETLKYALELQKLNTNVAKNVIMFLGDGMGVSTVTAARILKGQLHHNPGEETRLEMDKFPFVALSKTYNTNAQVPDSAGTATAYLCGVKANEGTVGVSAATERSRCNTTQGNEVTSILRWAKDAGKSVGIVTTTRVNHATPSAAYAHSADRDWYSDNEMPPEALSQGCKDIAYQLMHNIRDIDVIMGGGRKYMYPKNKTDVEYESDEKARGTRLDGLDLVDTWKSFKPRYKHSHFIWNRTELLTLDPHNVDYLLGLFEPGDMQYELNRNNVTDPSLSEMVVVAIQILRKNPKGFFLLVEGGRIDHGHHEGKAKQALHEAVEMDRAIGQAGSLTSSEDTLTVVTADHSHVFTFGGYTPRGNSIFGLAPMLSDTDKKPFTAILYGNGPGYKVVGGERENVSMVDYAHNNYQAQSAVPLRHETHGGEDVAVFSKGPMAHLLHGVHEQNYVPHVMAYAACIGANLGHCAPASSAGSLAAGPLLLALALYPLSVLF
# Lmaj promast: Leishmania major promastigote growth inhibition, primary screen. 9% of 200,000 active. inhibition, % at 10 µM. Leishmania major promastigotes, resazurin fluorescence viability; in the data active = inhibition above about 50%;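 note: promastigotes grown with compound for 44 hours at 28 °C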
# bCat KO growth: primary screen for growth suppressors in beta-catenin knockout HCT116 cells (colon tumor, human); HCT116 beta-catenin knockout viability, CellTiter-Glo, 60 h; stronger effect = lower value; viability, % at 10 µM; 1.5% of 140,000 active;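 active = viability at or under a set limit, the compound median less 4 SD, cut at about 6% in these data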;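 note: 0% = Hyamine 1622 control at 20 µM and 100% = untreated cell control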
# HCT116 PTEN-null: growth suppression of PTEN-null HCT116, primary screen, cell-based, CellTiter-Glo; HCT116 PTEN-null viability, 60 h; stronger effect = lower value; AID 827, 2007; 1.2% of 140,000 active; viability, % at 10 µM;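 active = viability at or below a set limit, 4 SD under the median of all tested compounds, cut at about 3.7% in these data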;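 note: PTEN knockout HCT116 line with beta catenin targeted HCT116 as companion control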
# TNAP inh no acc: human TNAP enzyme inhibitors, primary screen, biochemical, luminescent, no phosphate acceptor, uHTS. Alkaline phosphatase, tissue-nonspecific isozyme (Homo sapiens), P05186. 0.26% of 200,000 active. purified TNAP, CDP-star luminescence, 30 min. inhibition, % at 20 µM;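 active = tissue-nonspecific alkaline phosphatase inhibition above about 50% at 20 µM in the single-dose screen, limit read from the data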;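 note: 0% = DMSO negative control and 100% = EDTA positive control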
# TNAP act hiacc: TNAP activators at high phosphate acceptor level, primary screen, biochemical, luminescence, uHTS. purified TNAP, CDP-star luminescence, 1 M DEA, 30 min; stronger effect = higher value; 0 = EDTA background, 1 = DMSO-only activity. Alkaline phosphatase, tissue-nonspecific isozyme (Homo sapiens), P05186. 200,000 tested, under 10 active. activation factor at 20 µM;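 active = activation factor at least 2 at 20 µM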
#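 Control set: EDTA negative control, DMSO positive control / Assay system: human TNAP / Quantity: TNAP 1/800 final / Evaluation: TNAP activation factor scaled between EDTA and DMSO control wells / Measured by: luminescent substrate turnover signal / Compound dosing: one dose, 20 µM / Times: 30 min enzyme reaction at room temperature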
# * = called active by the depositor; nt = no result shown.
SMILES,TNAP inh hi DEA,Lmaj promast,bCat KO growth,HCT116 PTEN-null,TNAP inh no acc,TNAP act hiacc
COc1ccc(-c2nn(-c3ccccc3)cc2/C=C/C(=O)OCC(=O)Nc2cccc(C#N)c2)cc1,-0.8,-4.5,40.4,43.4,-4.1,1
Nc1ccccc1C(=O)N/N=C1\C2CN3CCN(C2)CC1(c1ccccc1)C3,-1.6,21.8,96.2,87.3,-13.7,1
O=[N+]([O-])c1ccc(/C=N/Nc2ccc3ccccc3c2)o1,31.7,-4.9,80.6,76.6,4.4,0.7
COc1ccc(C(=O)NCc2ccc3c(c2)OCO3)cc1S(=O)(=O)N(C)Cc1ccccc1,-6.2,11.1,90.2,90.6,-5.1,1.1
CCN(CC)C(=O)CSc1nnc(-c2ccccc2)c(-c2ccccc2)n1,-3.9,-1.9,90.4,88.0,-5.0,1
CCOC(=O)C1CCCN(Cc2cn[nH]c2-c2ccc(F)cc2F)C1 (centres undefined),-5.2,-0.5,nt,nt,42.3,1.1
CCOC(=O)c1cc(CC)sc1NC(=O)CC1Sc2ccc(C(F)(F)F)cc2NC1=O (centres undefined),0.8,30.9,91.5,101.2,-0.6,1
O=C(NC1CCCC1)C(c1ccncc1)N(Cc1ccco1)C(=O)c1ccc(-c2ccccc2)[nH]1 (centres undefined),1.4,93.9*,nt,nt,-5.4,1
COc1ccc(-c2nc(NC(=O)c3n[nH]c(=O)c4ccccc34)sc2C)cc1,-8.0,62.8*,73.8,76.1,-47.9,1.1
COc1ccc(CC2(CO)CCN(C(C)COc3ccccc3)CC2)cc1 (centres undefined),4.4,78.9*,nt,nt,2.3,1
C#CCN(C(=O)Nc1ccccc1)c1ccccc1,-4.6,2.7,101.0,90.9,0.7,1
Cc1nc2ccc(NC(=O)Cc3cccc(F)c3)cc2s1,-5.6,62.2*,nt,nt,-8.7,1.1
COc1ccccc1CN(Cc1ccco1)S(=O)(=O)c1ccc(-n2cnnn2)c(OC)c1,-6.5,72.8*,76.5,74.7,-11.2,1.1
O=C(N/N=C/c1ccncc1)C1CC1C(=O)N/N=C/c1ccncc1 (centres undefined),-8.1,-3.2,98.0,95.9,-0.2,1.1
COc1cc(/C=N\Nc2nc3ccccc3[nH]2)cc(OC)c1OC,-4.2,56.7*,43.4,43.6,-11.1,1
COc1ccc(C(=O)COC(=O)C(CCSC)NS(=O)(=O)c2ccc(Cl)cc2)cc1 (centres undefined),-2.9,0.9,95.8,100.8,-3.5,1
CCC(=O)NC(Nc1nc(C)cs1)(C(=O)OC)C(F)(F)F (centres undefined),-2.8,-3.6,95.4,101.7,-5.4,1
N#Cc1cc(C(=O)Cc2ccccc2)c[nH]1,1.4,-4.5,nt,nt,1.2,1
c1ccc(COc2ccccc2CNC2CCCC2)cc1,-6.4,70.3*,nt,nt,-15.1,1.1
CN(C)c1cc[n+](CC(=O)Nc2c(Cl)cc(Cl)cc2Cl)cc1,-5.4,-1.3,nt,nt,-5.0,1.1
Cc1noc2ncnc(Sc3ccccc3Cl)c12,6.9,80.2*,7.0,8.1,2.7,0.9
c1ccc(COc2ccc(CNCc3cccnc3)cc2)cc1,-3.8,99.0*,nt,nt,-10.2,1
CCOc1ccc(C2Nc3cccc4cccc(c34)N2)cc1OC,12.5,68.7*,54.2,63.1,-5.8,0.9
Cc1cc(Cl)ccc1OCC(=O)N1CCCN(C(=O)COc2ccc(Cl)cc2C)CC1,1.1,91.6*,58.5,59.9,-6.5,1
O=C(c1ccc(Cl)c(Cl)c1)N1CCC(O)(CN2CCOCC2)CC1,-2.6,78.6*,nt,nt,-5.4,1
SMILES,TNAP inh hi DEA,Lmaj promast,bCat KO growth,HCT116 PTEN-null,TNAP inh no acc,TNAP act hiacc
Cc1nccc2[nH]c(=O)c(C(=O)NC3CCCCC3C)cc12 (centres undefined),1.1,99.0*,71.2,81.2,-2.2,1
COc1cccc(CNc2ccc(N3CCCCC3)cc2)c1OC,-4.4,99.8*,85.9,97.8,-8.4,1
CC1CC(C)CN(Cc2nc(N)nc(Nc3ccc4ccccc4c3)n2)C1 (centres undefined),-0.2,94.8*,20.7,23.1,-0.3,1
CN(C)S(=O)(=O)c1ccc(NC(=O)CN2CCC(Cc3ccccc3)CC2)cc1,-8.1,76.0*,nt,nt,-10.5,1.1
CCN(CC)CCNC(=O)c1ccc(N2CCCCC2)c(NS(=O)(=O)c2ccc(C)cc2)c1,-6.3,100.5*,1.8*,1.8*,1.4,1.1
CN(C(=O)Cc1noc2ccccc12)c1ccccc1,3.2,-5.6,98.1,99.1,1.0,1
COc1ccc(-c2nc3ccccc3c(=O)n2NC(=S)N(C)C)cc1,-2.6,-7.3,99.6,99.0,-26.8,1
COc1ccc(C2NC(C(=O)O)Cc3c2[nH]c2ccccc32)cc1OC (centres undefined),-2.2,-5.4,93.1,92.2,-6.8,1
CC1=C(C(=O)NC2CCCC(C)C2C)C2(CCCCC2)OC1=O (centres undefined),-1.0,1.3,100.4,93.0,-13.2,1
CCCCC(=O)Nc1ccccc1C(C)C,-5.8,-4.8,nt,nt,-7.4,1.1
CCOc1cc(C(=O)OC(C)C(=O)Nc2ncc(Cl)cc2Cl)ccc1OCC(=O)N1CCOCC1 (centres undefined),-2.1,73.2*,95.0,88.2,-7.7,1
COc1ccc(NC(=O)c2cncc(Br)c2)cc1S(=O)(=O)N1CCCCC1,-0.4,73.0*,81.4,87.5,-3.6,1
CCN1CCCC1CNC(=O)c1cc2c(C)nc3ccccc3c2o1 (centres undefined),-0.7,100.3*,70.3,70.4,-1.7,1
COc1cc(C(=O)OCC(=O)Nc2ccc(C(C)=O)cc2)ccc1OCC(=O)N1CCOCC1,-1.6,65.5*,101.9,102.6,-2.8,1
CCN1/C(=C/c2cc[n+](C)cc2)C=Cc2cc(C)ccc21,46.9,100.5*,7.6,6.9,40.0,0.5
Nc1nc(-c2cccc(NS(=O)(=O)c3ccccc3)c2)cs1,-9.1,59.1*,101.1,87.2,-13.6,1.1
CCOC(=O)c1ccc2c(c1)nc(SCC(=O)N1CCOCC1)n2CC,-4.7,-0.6,nt,nt,-8.2,1
Fc1ccccc1CSc1nc2ccccc2[nH]1,-5.5,90.8*,99.5,96.4,-24.5,1.1
Cc1nc(NC(=O)c2ccccc2)sc1-c1csc(Nc2ccc(Cl)cc2Cl)n1,-1.5,53.9*,94.7,99.1,-6.3,1
CC1CCCCC1N1CCN(C(=O)c2cccc(F)c2)CC1 (centres undefined),-6.4,15.2,111.2,104.3,-1.4,1.1
Cc1ccc(-n2c(SCC(=O)N3Cc4ccccc4CC3C(=O)O)nnc2-c2cccnc2)c(C)c1 (centres undefined),4.8,-8.5,90.7,101.4,-6.7,1
